# Bioassay records deposited in PubChem BioAssay by several laboratories.
# An excerpt weighted towards active compounds, which were near 4.6% of everything screened.
# FAS-TE inh – blocks the thioesterase domain of human fatty acid synthase. P49327. recombinant FAS-TE, OMFH fluorogenic substrate, fluorescence endpoint. inhibition, % at 15 µM. hit rate 0.67% among 360,000;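 active means compounds whose normalised, plate-corrected inhibition of enzyme fluorescence in the single-dose primary screen is 50% or more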
# PfM18AAP inh – blocks P. falciparum M18 aspartyl aminopeptidase. recombinant PfM18AAP, H-Glu-NHMec fluorogenic cleavage. inhibition, % at 7.35 µM. hit rate 1.2% among 290,000;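 active means inhibition above the campaign mean inhibition over all tested compounds plus 3 SD, cut at about 28% in these data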
# HDAC3 inhib – human HDAC3 inhibition; O15379; recombinant HDAC3, fluorogenic peptide/trypsin coupled, fluorescence; inhibition, % at 8.3 µM; hit rate 0.15% among 320,000; AID 2718; in the data active means inhibition above about 26%, passing the limit was not always enough; inconclusive means no clear call, values can overlap the other calls
# UCH37 inh – human UCH37 deubiquitinating enzyme inhibition; Q9Y5K5; purified proteasome/UCH37, Ub-AMC cleavage fluorescence; inhibition, % (concentration not given with the values); hit rate 0.33% among 330,000; AID 588478;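 active means mean inhibition over replicate wells above about 20%, limit read from the data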
# Target sequence (Q9Y5K5 whole entry, looked up): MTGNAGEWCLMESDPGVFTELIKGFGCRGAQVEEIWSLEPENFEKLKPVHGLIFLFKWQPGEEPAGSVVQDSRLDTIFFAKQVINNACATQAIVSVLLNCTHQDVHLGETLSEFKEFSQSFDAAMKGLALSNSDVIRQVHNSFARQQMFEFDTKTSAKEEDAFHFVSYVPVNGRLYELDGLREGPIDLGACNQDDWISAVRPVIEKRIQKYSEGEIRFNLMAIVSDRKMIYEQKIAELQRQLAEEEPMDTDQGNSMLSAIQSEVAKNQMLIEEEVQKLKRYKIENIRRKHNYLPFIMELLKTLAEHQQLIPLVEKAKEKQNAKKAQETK
#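 Material: human UCH37 enzyme supplied as purified proteasome complex. Measure: % inhibition of Ub-AMC cleavage fluorescence. Medium: pH 7.4 Tris-HCl (50 mM) with ovalbumin, ATP-MgCl2, DTT. Times: 30 min preincubation with enzyme, 25 min cleavage at room temperature. Detection: AMC fluorescence intensity at 355/460 nm.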
# Rtt109 Vps75 – inhibitors of Candida albicans Rtt109/Vps75 histone acetyltransferase | Q5AAJ8 | purified Rtt109/Vps75, ThioGlo CoA-SH fluorescence, 4 h | inhibition, % at 34.9 µM | hit rate 0.16% among 330,000;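 active means inhibition of at least 50% in every replicate; inconclusive means best replicate reaches 50% inhibition but some replicates fall short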
# ALR inh – inhibitors of human sulfhydryl oxidase ALR | P55789 | purified ALR, DTT oxidation, H2O2 HRP-luminol luminescence | inhibition, % (concentration not given with the values) | hit rate 3.8% among 290,000;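 active means mean replicate inhibition above about 79%, with every replicate also reaching it, limit read from the data; inconclusive means only one of the two criteria met; inactive means mean below limit and not every replicate reaching it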
# Target sequence (P55789 whole entry, looked up): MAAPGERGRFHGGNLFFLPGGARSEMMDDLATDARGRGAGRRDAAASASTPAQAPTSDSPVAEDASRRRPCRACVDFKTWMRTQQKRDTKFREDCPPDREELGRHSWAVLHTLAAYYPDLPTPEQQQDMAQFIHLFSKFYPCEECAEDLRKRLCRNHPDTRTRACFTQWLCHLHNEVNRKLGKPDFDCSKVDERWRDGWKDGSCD
# FAS-TE conf – FAS thioesterase (human) inhibition, confirmation; shares compounds with FAS-TE inh; recombinant FAS-TE, OMFH fluorogenic substrate, fluorescence; inhibition, % at 15 µM; hit rate 45% among 2,300;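 active means compounds inhibiting the enzyme by at least 50% at 15 µM in any one of the replicates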
# A number is an active result; – = inactive; ? = inconclusive; · = no result given.
SMILES,FAS-TE inh,PfM18AAP inh,HDAC3 inhib,UCH37 inh,Rtt109 Vps75,ALR inh,FAS-TE conf
COc1ccc(C)cc1S(=O)(=O)N(CC(=O)Nc1cc([N+](=O)[O-])ccc1C)c1ccc(C)c(C)c1,65,–,–,–,–,–,–
CN(C)CCCNC(=O)c1ccc(-c2nc(-c3ccc(Cl)cc3)cs2)cc1,–,–,–,–,–,–,·
O=C(Cn1c(=O)c2sccc2n(Cc2cccc([N+](=O)[O-])c2)c1=O)NCCc1ccccc1,57.1,–,–,–,–,–,62.8
COCCNC(=O)[C@@]1(C)C=C[C@@H](Cc2ccccc2)N1C(=O)c1ccccc1,–,–,–,–,–,–,·
Cc1ccc(NC(=O)CCNS(=O)(=O)c2cc(Br)cnc2N)cc1Cl,63,–,–,–,–,–,44
COc1ccc(/C=C/C(=O)Nc2cc(S(=O)(=O)N3CCCCC3)ccc2N2CCCCC2)cc1OC,90,–,–,–,–,–,–
CN1CCSc2ccc(C(=O)Nc3cc(F)ccc3F)cc21,–,–,–,–,–,–,·
Cc1cccc(C2Nc3ccccc3C(=O)N2NC(=O)c2ccc([N+](=O)[O-])cc2)n1 (stereo unspecified),53,40,–,–,–,–,62
COc1ccc(S(=O)(=O)N(CC(=O)NN=Cc2ccccc2C(=O)O)c2ccccc2OC)cc1,·,·,·,–,·,·,·
COc1cc(C=NNC(=O)c2nnn(-c3nonc3N)c2C(C)C)ccc1OCc1ccc(F)cc1,·,·,·,–,·,·,·
CC(C)CC(NC(=O)c1ccc(Cl)cc1)C(=O)OCc1cc([N+](=O)[O-])cc2c1OCOC2 (stereo unspecified),52,–,–,–,–,–,–
CNC(=S)N(Cc1ccc(OC)cc1)C1CC(=O)N(c2ccc(Cl)cc2)C1=O (stereo unspecified),62.5,–,–,–,–,–,69.8
CCc1cc2c(=O)oc(-c3ccccc3F)nc2s1,75.3,–,69.0,–,–,·,59.9
COc1ccccc1-n1c2nc3ccccc3nc2c2c(=O)n(-c3cc(C)cc(C)c3)cnc21,92,–,–,–,·,–,–
Cc1cc(-c2nnc(SCC(=O)Nc3ccccn3)o2)no1,–,–,–,–,–,–,·
CCOC(=O)c1c(NC(C)=O)sc2c1CCC(C=NCCCN(CC)CC)=C2Sc1ccccc1,55.9,–,–,–,–,–,–
COc1ccc([C@@H]2[C@@H]3C(=O)N(C(C)(C)C)C(=O)[C@@H]3[C@]3(Cc4ccccc4)C(=O)N(c4cccc(F)c4)C(=O)N23)cc1,52,·,–,–,–,–,–
COc1ccc(N2CCN(CC(=O)NCc3ccccc3)CC2)cc1,–,–,–,–,–,–,·
O=[N+]([O-])c1ccc(CSc2ccc(S(=O)(=O)N3CCOCC3)cn2)cc1,53,·,·,–,–,·,55
Cc1ccc(C(=O)N2CCC3(CC2)Oc2ccc(F)cc2C(=O)C32CC(c3ccccc3)=NO2)s1 (stereo unspecified),71.8,·,–,–,–,–,–
O=C(COC(=O)c1cc([N+](=O)[O-])ccc1N1CCOCC1)c1ccc(Br)cc1,63,·,–,–,–,–,–
CCCCNC(=S)Nc1cc([N+](=O)[O-])ccc1C,51,–,–,–,–,–,37
Cc1ccc([N+](=O)[O-])cc1NC(=O)CCCOc1ccccc1,68,–,–,–,–,–,32
O=[N+]([O-])c1cccc(S(=O)(=O)Nc2nc3ccccc3nc2Nc2cccc(S(=O)(=O)N3CCCCC3)c2)c1,82,–,·,–,–,·,–
CC(=NNC(=O)c1ccc(COc2ccccc2)cc1)c1ccncc1,·,·,·,–,·,·,·
SMILES,FAS-TE inh,PfM18AAP inh,HDAC3 inhib,UCH37 inh,Rtt109 Vps75,ALR inh,FAS-TE conf
Fc1nc(F)c(F)c(NCCCNc2c(F)c(F)nc(F)c2F)c1F,55,–,–,–,–,–,57
Cc1ccc(S(=O)(=O)N2C[C@H]3C(=O)C[C@@H]4C(=O)N(c5ccccc5)C(=O)[C@@H]4[C@@H]3C[C@@H]2c2ccccc2)cc1,75,·,·,·,·,·,–
COc1ccc(-c2csc(N3C(=O)C4C5c6ccccc6C(c6ccccc65)[C@@H]4C3=O)n2)cc1 (stereo partly specified),59,–,–,–,–,–,–
Fc1ccc(C=NN2CCN(Cc3ccccc3)CC2)cc1,·,·,·,–,·,·,·
COC(=O)c1ccc(OC(=O)CS(=O)c2ccccc2[N+](=O)[O-])cc1 (stereo unspecified),–,–,–,–,–,–,·
CC(Sc1nnc(N)s1)C(=O)c1c(N)n(C)c(=O)n(C)c1=O (stereo unspecified),–,·,·,–,–,·,·
CCOC(=O)c1ccc(-c2c(-c3ccc(OC)cc3)oc(=O)c3cc(OC)c(OC)cc23)cc1F,58,·,–,–,–,–,–
CCOC(=O)c1cc2c(=O)n3ccccc3nc2n(CC2CCCO2)c1=NC(=O)/C=C/c1ccccc1 (stereo unspecified),80.0,–,–,–,–,–,83.5
COc1ccc(C=NNC(=O)C(N)=O)c(OC)c1OC,·,·,·,–,·,·,·
COc1cc(/C=N/N(C)c2ccccc2)cc(Cl)c1O,73,–,–,·,–,99,57
CCN(Cc1ccccc1)C(=O)COC(=O)c1cc(Cl)nc(Cl)c1,55,–,–,–,–,–,66
COc1ccc(C(CCN(Cc2ccc(OC)c(OC)c2)C(C)=O)c2ccccc2)cc1 (stereo unspecified),–,–,–,–,–,–,·
Cc1cc2ncn(/N=C/c3cccnc3)c2cc1C,–,–,–,·,–,–,·
COc1ccc(NC(=O)CSc2nnc(-c3ccncc3)o2)c(OC)c1,–,·,–,–,–,–,·
COCCNC(=S)N(CCc1c(C)[nH]c2ccc(F)cc12)Cc1cccnc1,–,–,·,–,–,–,·
COc1cccc(C2C(C#N)=C(N)N(N(C)C)C3=C2C(=O)CCC3)c1 (stereo unspecified),–,–,–,–,–,–,·
Cc1nc(Sc2ccccc2)c(C#N)c(C)c1[N+](=O)[O-],59,–,–,·,–,·,46
CN(CC(=O)Nc1cccc(F)c1)C(=O)c1ccc(OCc2ccccc2)cc1,–,·,–,–,–,–,·
CC(=NNC(=O)CNC(=O)c1cccs1)c1ccc(Cl)c(Cl)c1,·,·,·,–,·,·,·
O=C(CN(Cc1ccco1)S(=O)(=O)c1ccccc1)NN=Cc1ccccc1C(=O)O,·,·,·,–,·,·,·
C[C@]1(C(=O)NCc2cc(F)cc(C(F)(F)F)c2)C=C[C@@H](Cc2ccccc2)N1C(=O)c1ccccc1,68,–,–,–,–,–,–
COc1ccccc1OCCC(=O)Nc1ccc2c(c1)OCO2,–,·,–,–,–,·,·
O=C(NCc1ccccc1)/C(=C/c1cccc([N+](=O)[O-])c1)NC(=O)c1ccco1,69,–,–,–,–,–,79
O=[N+]([O-])c1ccc(S(=O)(=O)NN=Cc2ccc3c(c2)OCO3)cc1,64.4,·,·,–,–,·,72.3
